Data as given in ChEMBL document CHEMBL2331195, “Lahorenoic acids A-C, ortho-dialkyl-substituted aromatic acids from the biocontrol strain Pseudomonas aurantiaca PB-St2” (J Nat Prod, 2013).
≈ marks a conversion by molar mass, not a printed value. Calls of active or inactive are those of the source. No cut-off for these calls is given here.

What was measured:
[1] = tested on: Mycobacterium tuberculosis; experiment: Antituberculosis activity against Mycobacterium tuberculosis H37Rv […] incubated for 7 days by Alamar blue assay; format: functional
Procedure, shortened: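 Virulent H37Rv (ATCC 27294) in 96-well plate; compounds from 10 mg/mL DMSO stock, 2-fold dilutions from top 100 μg/mL (1% v/v DMSO final); 7 days at 37 °C; growth by Alamar Blue fluorescence; MIC = lowest concentration giving ≥90% fluorescence inhibition versus untreated bacteria; rifampicin and isoniazid positive controls, 1% DMSO negative control.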

HCT-116 = experiment: Cytotoxicity against human HCT116 cells assessed as growth inhibition after 5 days by hemocytometry; format: cell-based
Procedure, shortened: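 HCT-116 cells were seeded at 5 × 10^4 cells/T25 flask in serum medium with 1% penicillin–streptomycin and 1% glutamine, at 37 °C and 5% CO2. Compound at various concentrations was added on day 3, followed by 120 h incubation. Cells were trypsinized, washed and resuspended in HBSS, then hemocytometer-counted. Counts were normalized to untreated control, and IC50 was derived by nonlinear regression.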

LNCaP = experiment: Solid tumor cytotoxicity against human LNCAP cells assessed as inhibition of cell colony formation by disc diffusion soft-agar colony formation assay; format: functional, cell-based
Procedure, shortened: (§1)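 Cells plated in soft agar; compound dissolved in 250 μL DMSO, 15 μL applied to a cellulose disc on the plate; after incubation, colony-inhibition zone measured from disc edge to colony growth in zone units (200 zu = 6 mm); solid-tumour selectivity judged as ≥250 zu difference versus leukemia or normal CFU-GM cells.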

[2] = Antifungal activity against Colletotrichum falcatum assessed as inhibition of mycelial growth at 100 ug/disc incubated for 10 to 15 days at 25 degC; format: functional
Procedure, shortened: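 Four C. falcatum strains from local sugar cane varieties (BF166, C01148, CP77400, SPF234) on potato dextrose agar; mycelial plug at plate centre, compound-loaded air-dried filter discs (25–200 μg, in methanol, chloroform or DMSO) placed 2 cm away; 10–15 days at 25 °C; zone of mycelial inhibition around disc; solvent discs as negative controls; three repeats in duplicate.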

H125 = experiment: Solid tumor cytotoxicity against human H125 cells assessed as inhibition of cell colony formation by disc diffusion soft-agar colony formation assay; format: functional, cell-based; procedure, shortened: as §1
MCF7 = experiment: Solid tumor cytotoxicity against human MCF7 cells assessed as inhibition of cell colony formation by disc diffusion soft-agar colony formation assay; format: functional, cell-based; procedure, shortened: as §1
[3] = tested on: Arthrobacter crystallopoietes; experiment: Antibacterial activity against Arthrobacter crystallopoietes DSM 20117 assessed as inhibition of visible bacterial growth after 24 hrs; format: functional; details: Crystallibacter crystallopoietes
Procedure, shortened: (§2)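 Broth microdilution MIC using 2-fold serial dilutions. A. crystallopoietes DSM 20117 was grown in tryptic soy broth, and B. cereus in half-concentrated Mueller–Hinton broth. Final inoculum was 10^5 CFU per well. After 24 h at 37 °C, the MIC was read as the lowest concentration with no visible growth. Values are means of three independent determinations.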

Bacillus cereus = experiment: Antibacterial activity against Bacillus cereus assessed as inhibition of visible bacterial growth after 24 hrs; format: functional; procedure, shortened: as §2

| Structure (SMILES) | MIC90 ([1]; H37Rv ATCC 27292, 168 h) [µg/mL] | IC50 (HCT-116; Homo sapiens, HCT-116, 120 h, read-out: IC50) [µM] | inhibition zone (IZ) (LNCaP) | inhibition zone (IZ) [2] | inhibition zone (IZ) (H125) | inhibition zone (IZ) (MCF7) | MIC [3] | MIC (Bacillus cereus) | MIC90 [1] | IC50 (HCT-116; hct-116) | MIC ([3]; DSM 20117, 24 h) [µg/mL] |
| --- | --- | --- | --- | --- | --- | --- | --- | --- | --- | --- | --- |
| O=C(O)c1cccc2nc3ccccc3nc12 [PHENAZINE-1-CARBOXYLIC ACID] | 32.9 (≈ 147 µM) | 15.6 | Active | 2 mm | Active | Active |  |  |  |  |  |
| Oc1ccc2nc3ccccc3nc2c1 |  |  | inactive | inactive | inactive | inactive | inactive | inactive | inactive | Non-toxic |  |
| Oc1ccc2nc3ccc(O)cc3nc2c1 |  |  |  | inactive |  |  |  | 25 µg/mL (≈ 118 µM) |  | Non-toxic | 25 (≈ 118 µM) |
| COC(=O)CCCCCc1ccccc1/C=C/C(C)=O [LAHORENOIC ACID B] | 49.5 (≈ 180 µM) |  |  |  |  |  |  |  |  | Non-toxic |  |
